Compound activity as filed in PubChem.
TRPC4 inh: inhibitors of mouse TRPC4 channel, primary screen, Fluo4 calcium, HEK293 TRPC4beta/mu-opioid cells; actives 0.39% (n = 300,000); B-score at 10 µM; DAMGO-evoked Fluo4 calcium flux; stronger effect = lower value; AID 2247, 2010; Short transient receptor potential channel 4 (Mus musculus), Q9QUQ5;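 active means B-score over 3 SD under the library average, no early fluorescence shift, positive overall ratio signal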
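Assay system – HEK293 line stably carrying TRPC4beta and mu-opioid receptor · Doses – single dose · Detection – Fluo4 calcium-dye fluorescence, kinetic read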
Kir21 block: inhibitors of mouse Kir2.1 inward-rectifier potassium channel. Inward rectifier potassium channel 2 (Mus musculus), P35561. actives 0.85% (n = 310,000). AID 1672, 2009. HEK293-Kir2.1, FluxOR thallium flux fluorescence; stronger effect = lower value. B-score at 10 µM;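 active means fluorescence ratio B-score at or below minus 3 SD of library scores, with starting-brightness B-score within 2 SD, cut at about -4.2 in these data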;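 further: channel flux triggered by added potassium and thallium sulfate stimulus; B-score of peak minus minimum fluorescence over baseline after thallium stimulus; more negative B-score means stronger Kir2.1 block with less thallium influx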
Target sequence (P35561 whole entry, looked up): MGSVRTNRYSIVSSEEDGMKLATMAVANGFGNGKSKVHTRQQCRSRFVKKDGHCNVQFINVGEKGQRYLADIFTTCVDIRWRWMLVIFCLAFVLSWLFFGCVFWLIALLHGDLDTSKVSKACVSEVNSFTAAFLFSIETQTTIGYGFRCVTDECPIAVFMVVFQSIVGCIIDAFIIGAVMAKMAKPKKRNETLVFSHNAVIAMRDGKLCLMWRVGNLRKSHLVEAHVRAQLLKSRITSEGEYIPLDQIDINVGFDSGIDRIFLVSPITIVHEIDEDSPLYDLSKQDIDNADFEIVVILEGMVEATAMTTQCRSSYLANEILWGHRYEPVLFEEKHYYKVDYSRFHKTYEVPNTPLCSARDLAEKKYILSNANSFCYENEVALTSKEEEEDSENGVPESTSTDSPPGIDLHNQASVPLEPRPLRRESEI
TRPC6 inhibitor: mouse TRPC6 channel inhibitors, primary screen, cell-based, HEK293, membrane potential dye | AID 2553, 2010 | actives 1.1% (n = 310,000) | B-score at 10 µM | ACh-evoked depolarization; stronger effect = lower value;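 active means B-score under library mean minus 3 SD, initial fluorescence not abnormally high, positive integrated signal ratio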;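 further: B-score derived from integrated fluorescence ratio over the kinetic read; more negative B-score means stronger inhibition of depolarization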
TRPC4 PAM: positive allosteric modulators of TRPC4, primary screen, cell-based, mouse TRPC4beta, HEK293 mu-opioid, Fluo-4 calcium; Short transient receptor potential channel 4 (Mus musculus), Q9QUQ5; DAMGO EC20, Fluo-4 Ca2+ flux; stronger effect = higher value; actives 0.42% (n = 310,000); AID 2227, 2009; B-score at 10 µM;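 active means B-score of calcium response area above 5 SD of library B-scores, with initial fluorescence ratio within 5 SD of library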
TRPC6 act: mouse TRPC6 channel activators, primary screen, cell-based, HEK293, membrane potential dye. actives 0.13% (n = 310,000). Short transient receptor potential channel 6 (Mus musculus), Q61143. B-score at 10 µM. HEK293-TRPC6 membrane potential dye fluorescence; stronger effect = higher value. AID 2550, 2010;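 active means B-score of the integrated fluorescence ratio above library mean plus 3 SD, and starting fluorescence ratio within library mean plus 5 SD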;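 further: higher score means more depolarization so channel activation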
TRPC4 agonist: activators of mouse TRPC4 channel, primary screen, Fluo4 calcium, HEK293 TRPC4beta/mu-opioid cells | Short transient receptor potential channel 4 (Mus musculus), Q9QUQ5 | Fluo4 calcium fluorescence; stronger effect = higher value | B-score at 10 µM | actives 0.49% (n = 310,000) | AID 2237, 2010;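 active means B-score above 5 SD of library B-scores, and initial fluorescence ratio not above library mean plus 5 SD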;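 further: positive B-score marks a calcium rise read as TRPC4 activation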
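System: HEK293 cells stably co-expressing mouse TRPC4beta and mu-opioid receptor; Schedule: Fluo4 dye loading 45 min at room temperature, 110 s recording; Detection: Fluo4 fluorescence, kinetic; Evaluation: B-scored integrated calcium fluorescence ratio; Controls: buffer (low) and maximal DAMGO (high).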
Numbers stand for hits. Most compounds without a hit are left out; they make up all but 2.9% or so of the library.

How did N=c1c2c(-c3ccccc3)c(-c3ccccc3)n(Cc3ccco3)c2ncn1CCCn1ccnc1 do in these assays?
TRPC4 inh: inactive; Kir21 block: -7.65; TRPC6 inhibitor: inactive; TRPC4 PAM: inactive; TRPC6 act: inactive; TRPC4 agonist: inactive

What do the screens show for `O=C1c2ccccc2NC(c2ccc(O)cc2)N1Cc1ccco1` (configuration not stated)?
TRPC4 inh: inactive; Kir21 block: inactive; TRPC6 inhibitor: inactive; TRPC4 PAM: inactive; TRPC6 act: inactive; TRPC4 agonist: inactive

What do the screens show for `COc1ccc(-c2n[nH]c(=S)n2/N=C/c2cccn2C)cc1`?
TRPC4 inh: inactive; Kir21 block: inactive; TRPC6 inhibitor: inactive; TRPC4 PAM: inactive; TRPC6 act: inactive; TRPC4 agonist: inactive

Results for CCN1/C(=C/c2ccc3ccccc3[n+]2CCCS(=O)(=O)[O-])C=Cc2cc(C)ccc21 ?
TRPC4 inh: inactive; Kir21 block: inactive; TRPC6 inhibitor: inactive; TRPC4 PAM: inactive; TRPC6 act: inactive; TRPC4 agonist: inactive

What do the screens show for `CN(C)CCn1c(N)nc2ccccc21`?
TRPC4 inh: inactive; Kir21 block: inactive; TRPC6 inhibitor: inactive; TRPC4 PAM: 13; TRPC6 act: inactive; TRPC4 agonist: inactive

What do the screens show for `O=S(=O)(c1ccccc1)c1cnn2c(C(F)(F)F)cc(-c3ccc(F)cc3)nc12`?
TRPC4 inh: inactive; Kir21 block: inactive; TRPC6 inhibitor: inactive; TRPC4 PAM: inactive; TRPC6 act: inactive; TRPC4 agonist: inactive

How did O=[N+]([O-])c1cccc(-c2nnc(C3CC3)o2)c1 do in these assays?
TRPC4 inh: -6; Kir21 block: inactive; TRPC6 inhibitor: inactive; TRPC4 PAM: inactive; TRPC6 act: inactive; TRPC4 agonist: inactive

How did O=S(=O)(c1ccc(S(=O)(=O)N2CCN(C/C=C/c3ccccc3)CC2)cc1)N1CCCC1 do in these assays?
TRPC4 inh: inactive; Kir21 block: inactive; TRPC6 inhibitor: inactive; TRPC4 PAM: inactive; TRPC6 act: inactive; TRPC4 agonist: inactive

Results for COc1cccc(NC(=O)c2nc(S(C)(=O)=O)ncc2Cl)c1 ?
TRPC4 inh: inactive; Kir21 block: -6.3; TRPC6 inhibitor: inactive; TRPC4 PAM: inactive; TRPC6 act: inactive; TRPC4 agonist: inactive

Results for O=S(=O)(c1ccccc1)N(Cc1ccccc1)c1ccccn1 ?
TRPC4 inh: inactive; Kir21 block: -6.7; TRPC6 inhibitor: inactive; TRPC4 PAM: inactive; TRPC6 act: inactive; TRPC4 agonist: inactive

How did O=[N+]([O-])c1ccc(/C=N/Nc2nc(N3CCCC3)nc(N3CCCC3)n2)o1 do in these assays?
TRPC4 inh: inactive; Kir21 block: inactive; TRPC6 inhibitor: inactive; TRPC4 PAM: inactive; TRPC6 act: inactive; TRPC4 agonist: inactive

How did Brc1ccccc1OCCCCCN1CCOCC1 do in these assays?
TRPC4 inh: inactive; Kir21 block: inactive; TRPC6 inhibitor: inactive; TRPC4 PAM: 11; TRPC6 act: inactive; TRPC4 agonist: inactive

How did CC(NC(=O)C1(C)CC1(Br)Br)C(C)(C)C (configuration not stated) do in these assays?
TRPC4 inh: inactive; Kir21 block: inactive; TRPC6 inhibitor: inactive; TRPC4 PAM: inactive; TRPC6 act: inactive; TRPC4 agonist: inactive

Results for CC(C)(C)C1=CC(=O)C(=O)C(C(C)(C)C)=C1 ?
TRPC4 inh: inactive; Kir21 block: -8.55; TRPC6 inhibitor: inactive; TRPC4 PAM: inactive; TRPC6 act: inactive; TRPC4 agonist: inactive

What do the screens show for `CCCCN(CC)CCNc1c(N2CCN(C(=O)OCC)CC2)c(=O)c1=O`?
Kir21 block: inactive; TRPC6 inhibitor: inactive; TRPC4 PAM: inactive; TRPC6 act: inactive; TRPC4 agonist: 124

What do the screens show for `COc1ccc(C(=O)NNC(=S)NC(=O)c2ccco2)cc1`?
TRPC4 inh: inactive; Kir21 block: inactive; TRPC6 inhibitor: inactive; TRPC4 PAM: inactive; TRPC6 act: inactive; TRPC4 agonist: 50

How did CC1(C)Cc2ccccc2-c2nnc(-c3ccc4ccccc4n3)n21 do in these assays?
TRPC4 inh: inactive; Kir21 block: inactive; TRPC6 inhibitor: inactive; TRPC4 PAM: inactive; TRPC6 act: inactive; TRPC4 agonist: inactive

Results for CCNC(=S)N(Cc1cc2cc(C)c(C)cc2[nH]c1=O)C1CCCC1 ?
TRPC4 inh: inactive; Kir21 block: inactive; TRPC6 inhibitor: inactive; TRPC4 PAM: inactive; TRPC6 act: inactive; TRPC4 agonist: inactive

What do the screens show for `Cc1cccc(N2CCN(C(=O)C3(S(=O)(=O)c4ccc(Cl)cc4)CC3)CC2)c1C`?
TRPC4 inh: inactive; Kir21 block: inactive; TRPC6 inhibitor: inactive; TRPC4 PAM: 19; TRPC6 act: inactive; TRPC4 agonist: inactive

Results for O=C(CSC1CCCCC1)Nc1nccs1 ?
TRPC4 inh: inactive; Kir21 block: inactive; TRPC6 inhibitor: inactive; TRPC4 PAM: inactive; TRPC6 act: inactive; TRPC4 agonist: inactive

Results for Cc1c(Br)c([N+](=O)[O-])nn1CC(=O)Nc1ccc(C(N)=O)cc1 ?
TRPC4 inh: inactive; Kir21 block: inactive; TRPC6 inhibitor: inactive; TRPC4 PAM: inactive; TRPC6 act: inactive; TRPC4 agonist: inactive

Results for CN(C)C(=O)c1ccc2c(c1)n(C)c(=O)n2C ?
TRPC4 inh: inactive; Kir21 block: inactive; TRPC6 inhibitor: inactive; TRPC4 PAM: inactive; TRPC6 act: inactive; TRPC4 agonist: inactive

What do the screens show for `CCOC(=O)C1(Cc2cccc(OC)c2)CCN(Cc2ccc3c(c2)OCCO3)CC1`?
TRPC4 inh: inactive; Kir21 block: inactive; TRPC6 inhibitor: inactive; TRPC4 PAM: inactive; TRPC6 act: inactive; TRPC4 agonist: 56

Results for O=C(COc1ccccc1-c1ccccc1)NCCN1C(=O)S/C(=C\c2cccnc2)C1=O ?
TRPC4 inh: inactive; Kir21 block: inactive; TRPC6 inhibitor: inactive; TRPC4 PAM: inactive; TRPC6 act: inactive; TRPC4 agonist: inactive

How did O=C(CN1CCN(Cc2ccc(Cl)cc2)C1=O)NCCCN1CCN(c2ccc(F)cc2)CC1 do in these assays?
TRPC4 inh: -6; Kir21 block: inactive; TRPC6 inhibitor: inactive; TRPC4 PAM: inactive; TRPC6 act: inactive; TRPC4 agonist: inactive
